The M2OR odorant receptor database

Tests used:
Settings in all cases: stereoisomer not certain
UniProt Q8VGC6 = target: T1, UniProt Q8VGC6
T1 sequence (whole entry): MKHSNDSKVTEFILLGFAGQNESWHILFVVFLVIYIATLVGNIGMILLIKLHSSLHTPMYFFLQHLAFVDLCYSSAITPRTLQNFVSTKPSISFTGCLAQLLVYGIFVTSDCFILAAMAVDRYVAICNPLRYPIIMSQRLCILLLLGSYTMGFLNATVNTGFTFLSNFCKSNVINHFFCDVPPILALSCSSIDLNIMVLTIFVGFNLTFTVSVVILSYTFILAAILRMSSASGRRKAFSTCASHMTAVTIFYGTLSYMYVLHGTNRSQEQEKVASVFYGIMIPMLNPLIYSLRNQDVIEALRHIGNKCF
Outline: (§1)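 Each entry records the cell line, G-protein, co-transfected protein and tags used. Methods varied with the source, often transient luciferase assays in mammalian cell lines. A receptor–molecule pair is called responsive (active) if the original authors judged its signal statistically different from baseline and non-responsive (inactive) otherwise.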

UniProt Q8VGD7 = target: T2, UniProt Q8VGD7
T2 sequence (whole entry): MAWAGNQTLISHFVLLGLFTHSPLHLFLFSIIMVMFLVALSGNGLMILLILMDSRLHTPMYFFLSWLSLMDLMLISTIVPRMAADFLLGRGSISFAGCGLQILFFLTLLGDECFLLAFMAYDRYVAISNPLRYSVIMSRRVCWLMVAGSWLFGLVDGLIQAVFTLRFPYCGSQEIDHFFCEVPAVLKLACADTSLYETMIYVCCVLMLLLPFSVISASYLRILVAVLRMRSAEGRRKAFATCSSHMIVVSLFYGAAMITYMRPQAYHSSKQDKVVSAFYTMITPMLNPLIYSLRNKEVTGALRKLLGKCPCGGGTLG
Outline: as §1

UniProt Q8VGH1 = target: T3, UniProt Q8VGH1
T3 sequence (whole entry): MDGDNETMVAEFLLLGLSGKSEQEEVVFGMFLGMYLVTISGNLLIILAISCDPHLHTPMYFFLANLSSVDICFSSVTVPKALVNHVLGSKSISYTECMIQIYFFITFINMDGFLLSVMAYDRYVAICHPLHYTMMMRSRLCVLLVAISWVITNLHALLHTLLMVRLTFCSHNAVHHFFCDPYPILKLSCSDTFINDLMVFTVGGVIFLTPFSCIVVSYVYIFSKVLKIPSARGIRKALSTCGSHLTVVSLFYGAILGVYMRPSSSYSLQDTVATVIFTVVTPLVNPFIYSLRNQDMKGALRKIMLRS
Outline: as §1

UniProt Q8VGJ1 = target: T4, UniProt Q8VGJ1
T4 sequence (whole entry): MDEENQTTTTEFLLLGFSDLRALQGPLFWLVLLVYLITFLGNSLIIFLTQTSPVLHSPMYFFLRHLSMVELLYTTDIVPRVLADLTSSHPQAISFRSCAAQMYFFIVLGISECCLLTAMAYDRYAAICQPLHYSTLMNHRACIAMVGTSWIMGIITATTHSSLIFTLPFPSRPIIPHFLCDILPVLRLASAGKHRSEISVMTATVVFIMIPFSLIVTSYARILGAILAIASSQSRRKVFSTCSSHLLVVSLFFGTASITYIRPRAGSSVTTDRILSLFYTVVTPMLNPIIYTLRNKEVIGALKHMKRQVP
Outline: as §1

UniProt Q8VGJ3 = target: T5, UniProt Q8VGJ3
T5 sequence (whole entry): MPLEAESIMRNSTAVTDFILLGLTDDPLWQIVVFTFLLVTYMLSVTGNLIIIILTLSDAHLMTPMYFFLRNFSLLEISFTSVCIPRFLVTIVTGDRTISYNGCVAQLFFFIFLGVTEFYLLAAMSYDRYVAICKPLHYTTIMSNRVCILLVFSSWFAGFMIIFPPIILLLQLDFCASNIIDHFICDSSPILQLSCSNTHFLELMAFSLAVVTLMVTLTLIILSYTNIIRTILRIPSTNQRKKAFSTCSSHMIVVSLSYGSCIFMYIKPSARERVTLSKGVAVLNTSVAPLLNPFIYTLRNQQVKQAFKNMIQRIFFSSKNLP
Outline: as §1

UniProt Q8VGJ5 = target: T6, UniProt Q8VGJ5
T6 sequence (whole entry): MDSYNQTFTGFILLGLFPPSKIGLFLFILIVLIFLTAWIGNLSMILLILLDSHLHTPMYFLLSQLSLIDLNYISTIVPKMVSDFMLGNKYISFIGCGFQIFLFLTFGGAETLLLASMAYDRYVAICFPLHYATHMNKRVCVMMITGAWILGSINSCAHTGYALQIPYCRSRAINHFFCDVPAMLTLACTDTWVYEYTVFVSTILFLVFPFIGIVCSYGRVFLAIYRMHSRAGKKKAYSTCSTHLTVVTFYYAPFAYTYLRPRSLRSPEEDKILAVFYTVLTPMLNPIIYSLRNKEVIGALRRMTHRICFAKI
Outline: as §1

UniProt Q8VGL0 = target: T7, UniProt Q8VGL0
T7 sequence (whole entry): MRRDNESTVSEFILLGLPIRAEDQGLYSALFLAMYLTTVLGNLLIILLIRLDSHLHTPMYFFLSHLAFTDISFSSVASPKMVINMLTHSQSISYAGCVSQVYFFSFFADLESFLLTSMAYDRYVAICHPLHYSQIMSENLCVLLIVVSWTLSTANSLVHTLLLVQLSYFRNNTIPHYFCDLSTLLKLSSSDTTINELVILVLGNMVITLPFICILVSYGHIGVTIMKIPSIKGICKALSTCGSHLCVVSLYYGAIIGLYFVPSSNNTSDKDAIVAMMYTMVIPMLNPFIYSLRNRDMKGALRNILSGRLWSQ
Outline: as §1

UniProt Q8VGL7 = target: T8, UniProt Q8VGL7
T8 sequence (whole entry): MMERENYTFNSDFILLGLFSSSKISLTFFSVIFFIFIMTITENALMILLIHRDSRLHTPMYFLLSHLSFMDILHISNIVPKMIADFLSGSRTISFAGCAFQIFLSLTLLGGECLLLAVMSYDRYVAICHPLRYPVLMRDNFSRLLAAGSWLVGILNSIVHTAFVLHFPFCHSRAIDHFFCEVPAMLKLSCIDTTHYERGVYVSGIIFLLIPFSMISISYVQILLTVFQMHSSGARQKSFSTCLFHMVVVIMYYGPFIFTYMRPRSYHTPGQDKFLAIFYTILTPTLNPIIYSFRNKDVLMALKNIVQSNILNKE
Outline: as §1

UniProt Q8VGM2 = target: T9, UniProt Q8VGM2
T9 sequence (whole entry): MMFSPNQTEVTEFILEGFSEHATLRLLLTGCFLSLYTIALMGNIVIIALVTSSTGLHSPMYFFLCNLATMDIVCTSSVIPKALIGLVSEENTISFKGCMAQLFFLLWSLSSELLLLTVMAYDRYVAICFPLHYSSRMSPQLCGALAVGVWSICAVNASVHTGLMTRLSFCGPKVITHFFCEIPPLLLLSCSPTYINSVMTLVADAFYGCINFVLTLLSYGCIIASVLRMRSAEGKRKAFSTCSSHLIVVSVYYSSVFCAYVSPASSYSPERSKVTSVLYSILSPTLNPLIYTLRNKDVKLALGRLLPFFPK
Outline: as §1

UniProt Q8VGP6 = target: T10, UniProt Q8VGP6
T10 sequence (whole entry): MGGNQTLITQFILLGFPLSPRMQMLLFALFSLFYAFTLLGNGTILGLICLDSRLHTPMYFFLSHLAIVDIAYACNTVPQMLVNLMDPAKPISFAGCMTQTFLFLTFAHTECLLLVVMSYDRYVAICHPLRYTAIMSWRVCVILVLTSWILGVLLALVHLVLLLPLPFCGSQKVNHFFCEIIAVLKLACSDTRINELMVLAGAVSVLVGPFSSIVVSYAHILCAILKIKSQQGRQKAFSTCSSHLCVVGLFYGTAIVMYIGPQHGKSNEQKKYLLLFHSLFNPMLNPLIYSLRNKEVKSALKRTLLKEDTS
Outline: as §1

UniProt Q8VGQ3 = target: T11, UniProt Q8VGQ3
T11 sequence (whole entry): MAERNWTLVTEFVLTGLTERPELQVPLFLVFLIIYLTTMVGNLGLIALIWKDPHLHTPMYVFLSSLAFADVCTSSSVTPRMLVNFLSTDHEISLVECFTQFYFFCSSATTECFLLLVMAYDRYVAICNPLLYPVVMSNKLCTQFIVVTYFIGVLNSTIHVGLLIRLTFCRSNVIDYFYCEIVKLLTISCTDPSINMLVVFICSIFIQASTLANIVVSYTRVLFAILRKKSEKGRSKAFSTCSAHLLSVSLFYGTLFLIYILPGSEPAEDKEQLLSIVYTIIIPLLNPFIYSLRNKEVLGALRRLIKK
Outline: as §1

UniProt Q8VGT4 = target: T12, UniProt Q8VGT4
T12 sequence (whole entry): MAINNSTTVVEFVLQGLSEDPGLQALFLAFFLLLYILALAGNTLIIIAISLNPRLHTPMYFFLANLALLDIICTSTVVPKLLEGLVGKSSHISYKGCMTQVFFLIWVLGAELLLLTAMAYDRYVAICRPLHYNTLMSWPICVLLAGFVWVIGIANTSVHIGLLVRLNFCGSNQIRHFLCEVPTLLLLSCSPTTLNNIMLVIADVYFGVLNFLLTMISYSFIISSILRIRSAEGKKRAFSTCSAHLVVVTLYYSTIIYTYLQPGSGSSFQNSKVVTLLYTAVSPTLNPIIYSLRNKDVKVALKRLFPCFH
Outline: as §1

UniProt Q8VGU3 = target: T13, UniProt Q8VGU3
T13 sequence (whole entry): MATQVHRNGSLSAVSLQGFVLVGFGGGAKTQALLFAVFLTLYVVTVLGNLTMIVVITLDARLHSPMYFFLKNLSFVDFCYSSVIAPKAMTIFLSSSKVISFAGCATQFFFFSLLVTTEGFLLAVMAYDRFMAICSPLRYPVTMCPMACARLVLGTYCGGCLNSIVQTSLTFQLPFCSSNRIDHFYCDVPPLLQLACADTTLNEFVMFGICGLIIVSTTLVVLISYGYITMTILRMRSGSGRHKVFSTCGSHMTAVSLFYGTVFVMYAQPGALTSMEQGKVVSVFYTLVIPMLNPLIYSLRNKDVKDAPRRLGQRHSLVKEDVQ
Outline: as §1

UniProt Q8VGV1 = target: T14, UniProt Q8VGV1
T14 sequence (whole entry): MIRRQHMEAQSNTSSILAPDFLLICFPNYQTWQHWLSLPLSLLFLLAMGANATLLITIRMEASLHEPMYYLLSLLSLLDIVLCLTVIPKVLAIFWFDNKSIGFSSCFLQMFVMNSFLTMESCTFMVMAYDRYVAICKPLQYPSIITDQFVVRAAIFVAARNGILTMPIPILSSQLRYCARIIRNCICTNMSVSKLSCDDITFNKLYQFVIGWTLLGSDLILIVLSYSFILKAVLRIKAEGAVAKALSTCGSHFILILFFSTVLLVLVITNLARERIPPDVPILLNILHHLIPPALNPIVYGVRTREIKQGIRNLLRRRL
Outline: as §1

UniProt Q8VGV7 = target: T15, UniProt Q8VGV7
T15 sequence (whole entry): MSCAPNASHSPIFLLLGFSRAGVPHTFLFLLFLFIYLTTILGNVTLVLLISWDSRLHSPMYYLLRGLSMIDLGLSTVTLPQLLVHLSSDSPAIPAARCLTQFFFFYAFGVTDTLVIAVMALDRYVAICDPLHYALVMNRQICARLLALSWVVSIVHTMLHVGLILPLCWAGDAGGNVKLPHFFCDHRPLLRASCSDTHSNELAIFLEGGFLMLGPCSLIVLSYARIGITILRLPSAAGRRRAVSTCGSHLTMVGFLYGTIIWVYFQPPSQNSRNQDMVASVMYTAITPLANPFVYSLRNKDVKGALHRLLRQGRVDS
Outline: as §1

UniProt Q8VGX3 = target: T16, UniProt Q8VGX3
T16 sequence (whole entry): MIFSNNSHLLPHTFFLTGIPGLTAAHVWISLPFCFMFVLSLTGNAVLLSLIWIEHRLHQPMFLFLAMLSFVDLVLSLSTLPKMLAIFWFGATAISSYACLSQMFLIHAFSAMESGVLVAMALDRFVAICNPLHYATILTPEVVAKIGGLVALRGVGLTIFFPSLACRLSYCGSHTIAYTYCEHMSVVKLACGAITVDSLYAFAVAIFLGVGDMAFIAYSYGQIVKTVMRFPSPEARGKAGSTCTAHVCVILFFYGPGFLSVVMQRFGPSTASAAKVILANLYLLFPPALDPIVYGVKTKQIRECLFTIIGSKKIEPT
Outline: as §1

UniProt Q8VGX5 = target: T17, UniProt Q8VGX5
T17 sequence (whole entry): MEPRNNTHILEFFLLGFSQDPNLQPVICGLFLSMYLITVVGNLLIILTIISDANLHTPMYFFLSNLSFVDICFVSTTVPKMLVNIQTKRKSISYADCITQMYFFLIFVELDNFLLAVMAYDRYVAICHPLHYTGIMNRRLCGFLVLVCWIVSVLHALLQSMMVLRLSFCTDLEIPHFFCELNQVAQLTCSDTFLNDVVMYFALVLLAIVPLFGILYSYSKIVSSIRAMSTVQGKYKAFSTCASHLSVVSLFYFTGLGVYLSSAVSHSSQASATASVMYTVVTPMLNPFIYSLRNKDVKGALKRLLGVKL
Outline: as §1

CCC(=O)OC(C)(C)C
odorant receptor agonist call (UniProt Q8VGC6): inactive

CCCCCCC(C)=O
odorant receptor agonist call (UniProt Q8VGC6): active
odorant receptor agonist call (UniProt Q8VGD7): inactive
odorant receptor agonist call (UniProt Q8VGH1): inactive
odorant receptor agonist call (UniProt Q8VGJ1): inactive
odorant receptor agonist call (UniProt Q8VGJ3): inactive
odorant receptor agonist call (UniProt Q8VGJ5): active
odorant receptor agonist call (UniProt Q8VGL0): inactive
odorant receptor agonist call (UniProt Q8VGL7): inactive
odorant receptor agonist call (UniProt Q8VGM2): inactive
odorant receptor agonist call (UniProt Q8VGP6): inactive
odorant receptor agonist call (UniProt Q8VGQ3): inactive
odorant receptor agonist call (UniProt Q8VGT4): inactive
odorant receptor agonist call (UniProt Q8VGU3): inactive
odorant receptor agonist call (UniProt Q8VGV1): inactive
odorant receptor agonist call (UniProt Q8VGV7): inactive
odorant receptor agonist call (UniProt Q8VGX3): inactive
odorant receptor agonist call (UniProt Q8VGX5): inactive
